Calls of active or inactive are those of the source. No cut-off for these calls is given here.
How the values were obtained:
[1] = (§1) Displacement of [I125]angiotensin2 from AT1 receptor in Sprague-Dawley rat VSMC after 2.5 hrs by gamma spectrophotometry
Outline: (§2)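 Smooth muscle cells from rat aorta were isolated by collagenase digestion (1 h, 37 °C) and grown in DMEM with 15% FBS. Quiescent, confluent monolayers were incubated in PBS with 0.1 nM 125I-Ang II and compound at final 1×10^-12 to 1×10^-6 M for 2.5 h at 4 °C. Nonspecific binding was defined with 1×10^-6 M competitor. Cells were washed three times, lysed in 0.1 M NaOH, and bound radioactivity was gamma counted.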

Rattus norvegicus [2] = organism: Rattus norvegicus; assay: as §1; outline: as §2
Rattus norvegicus [3] = assay: Antihypertensive activity in rat spontaneous hypertensive model assessed as reduction in systolic blood pressure at 15 mg/kg, po up to 10 hrs; type: functional, organism-based; set-up: dose 15 mg/kg; conditions: Artery
Outline: (§3)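 Male spontaneously hypertensive rats, randomized into groups of ten. Compound suspended in 0.5% sodium carboxymethyl cellulose and given orally once at 15 or 30 mg/kg. Negative controls received the same volume of vehicle, and valsartan and irbesartan at equal doses served as positive controls. Blood pressure (SBP, DBP) and heart rate were monitored over 0–10 h after dosing with a biological signal analysis system.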

Rattus norvegicus [4] = assay: Antihypertensive activity in rat spontaneous hypertensive model assessed as reduction in systolic blood pressure at 30 mg/kg, po up to 10 hrs; type: functional, organism-based; set-up: dose 30 mg/kg; conditions: Artery; outline: as §3
Rattus norvegicus [5] = assay: Antihypertensive activity in rat spontaneous hypertensive model assessed as time of maximum effect on systolic blood pressure at 30 mg/kg, po; type: functional, Artery; outline: as §3
Rattus norvegicus [6] = assay: Antihypertensive activity in rat spontaneous hypertensive model assessed as reduction in diastolic blood pressure at 15 mg/kg, po up to 10 hrs; type: functional, organism-based; set-up: dose 15 mg/kg; conditions: Artery; outline: as §3
Rattus norvegicus [7] = assay: Antihypertensive activity in rat spontaneous hypertensive model assessed as reduction in diastolic blood pressure at 30 mg/kg, po up to 10 hrs; type: functional, organism-based; set-up: dose 30 mg/kg; conditions: Artery; outline: as §3
Rattus norvegicus [8] = assay: Antihypertensive activity in rat spontaneous hypertensive model assessed as time of maximum effect on diastolic blood pressure at 30 mg/kg, po; type: functional, Artery; outline: as §3
Rattus norvegicus [9] = assay: Toxicity in rat spontaneous hypertensive model assessed as effect on heart rate at 30 mg/kg, po; type: organism-based; set-up: dose 30 mg/kg, route oral; conditions: in vivo; outline: as §3
Rattus norvegicus [10] = assay: Toxicity in rat spontaneous hypertensive model assessed as effect on heart rate at 15 mg/kg, po; type: organism-based; set-up: dose 15 mg/kg, route oral; conditions: in vivo; outline: as §3
Rattus norvegicus [11] = assay: Acute toxicity in ICR rat assessed as hypokinetic beginning at 2236.1 mg/kg, administered intragastrically after 5 hrs; type: organism-based; set-up: dose 2236.1 mg/kg, route intragastric; conditions: in vivo, po
Outline: (§4)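 Normal ICR rats, 6–8 weeks, weighed individually; single intragastric doses of 5000.0, 3823.6, 2924.0, 2236.1, 1710.0 or 1000.0 mg/kg. Survival checked daily for two weeks. Animals observed continuously for physical signs of toxicity (skin changes, mobility, aggressiveness, respiratory movements). Survivors dissected at the end and organs examined for pathological changes.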

Rattus norvegicus [12] = assay: Acute toxicity in ICR rat assessed as hypokinetic beginning at 2924 mg/kg, administered intragastrically after 5 hrs; type: organism-based; set-up: dose 2924 mg/kg, route intragastric; conditions: in vivo, po; outline: as §4
Rattus norvegicus [13] = assay: Acute toxicity in ICR rat assessed as hypokinetic beginning at 3823.6 mg/kg, administered intragastrically after 5 hrs; type: organism-based; set-up: dose 3823.6 mg/kg, route intragastric; conditions: in vivo, po; outline: as §4
Rattus norvegicus [14] = assay: Acute toxicity in ICR rat assessed as hypokinetic beginning at 5000 mg/kg, administered intragastrically after 5 hrs; type: organism-based; set-up: dose 5000 mg/kg, route intragastric; conditions: in vivo, po; outline: as §4
Rattus norvegicus [15] = assay: Acute toxicity in ICR rat assessed as weight loss at 1000 mg/kg, administered intragastrically after 2 weeks; type: organism-based; set-up: dose 1000 mg/kg, route intragastric; conditions: in vivo, po, 336 h; outline: as §4
Rattus norvegicus [16] = assay: Acute toxicity in ICR rat assessed as weight loss at 1710 mg/kg, administered intragastrically after 2 weeks; type: organism-based; set-up: dose 1710 mg/kg, route intragastric; conditions: in vivo, po, 336 h; outline: as §4
Rattus norvegicus [17] = assay: Acute toxicity in ICR rat assessed as weight loss at 2236.1 mg/kg, administered intragastrically after 2 weeks; type: organism-based; set-up: dose 2236.1 mg/kg, route intragastric; conditions: in vivo, po, 336 h; outline: as §4
Rattus norvegicus [18] = assay: Acute toxicity in ICR rat assessed as weight loss at 2924 mg/kg, administered intragastrically after 2 weeks; type: organism-based; set-up: dose 2924 mg/kg, route intragastric; conditions: in vivo, po, 336 h; outline: as §4
Rattus norvegicus [19] = assay: Acute toxicity in ICR rat assessed as weight loss at 3823.6 mg/kg, administered intragastrically after 2 weeks; type: organism-based; set-up: dose 3823.6 mg/kg, route intragastric; conditions: in vivo, po, 336 h; outline: as §4
Rattus norvegicus [20] = assay: Acute toxicity in ICR rat assessed as weight loss at 5000 mg/kg, administered intragastrically after 2 weeks; type: organism-based; set-up: dose 5000 mg/kg, route intragastric; conditions: in vivo, po, 336 h; outline: as §4
[21] = Acute toxicity in ICR rat assessed as mortality at 1000 mg/kg, administered intragastrically after 14 days relative to control; type: organism-based; set-up: dose 1000 mg/kg, route intragastric; conditions: in vivo, po, read-out: Activity; outline: as §4
[22] = Acute toxicity in ICR rat assessed as mortality at 1710 mg/kg, administered intragastrically after 14 days relative to control; type: organism-based; set-up: dose 1710 mg/kg, route intragastric; conditions: in vivo, po, read-out: Activity; outline: as §4
[23] = Acute toxicity in ICR rat assessed as mortality at 2236.1 mg/kg, administered intragastrically after 14 days relative to control; type: organism-based; set-up: dose 2236.1 mg/kg, route intragastric; conditions: in vivo, po, read-out: Activity; outline: as §4
[24] = Acute toxicity in ICR rat assessed as mortality at 2924 mg/kg, administered intragastrically after 14 days relative to control; type: organism-based; set-up: dose 2924 mg/kg, route intragastric; conditions: in vivo, po, read-out: Activity; outline: as §4
[25] = Acute toxicity in ICR rat assessed as mortality at 3823.6 mg/kg, administered intragastrically after 14 days relative to control; type: organism-based; set-up: dose 3823.6 mg/kg, route intragastric; conditions: in vivo, po, read-out: Activity; outline: as §4
[26] = Acute toxicity in ICR rat assessed as mortality at 5000 mg/kg, administered intragastrically after 14 days relative to control; type: organism-based; set-up: dose 5000 mg/kg, route intragastric; conditions: in vivo, po, read-out: Activity; outline: as §4
[27] = Acute toxicity in intragastrically dosed ICR rat; type: organism-based; conditions: in vivo, po
Outline: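 ICR rats (6–8 weeks, individually weighed) dosed intragastrically at 1000.0–5000.0 mg/kg (six dose levels); daily survival over 14 days. LD50 with 95% confidence limits obtained by logistic regression (GLM) curve fitting of 14-day mortality data.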

Rattus norvegicus [28] = assay: Acute toxicity in ICR rat assessed as hypokinetic beginning at 1000 mg/kg, administered intragastrically after 5 hrs; type: organism-based; set-up: dose 1000 mg/kg, route intragastric; conditions: in vivo, po; outline: as §4
Rattus norvegicus [29] = assay: Acute toxicity in ICR rat assessed as hypokinetic beginning at 1710 mg/kg, administered intragastrically after 5 hrs; type: organism-based; set-up: dose 1710 mg/kg, route intragastric; conditions: in vivo, po; outline: as §4

| SMILES | IC50 [1] [nM] | Ki [1] [nM] | inhibition (Rattus norvegicus [2]) | Activity (Rattus norvegicus [3]) | Activity (Rattus norvegicus [4]) | Time (Rattus norvegicus [5]) [h] | Activity (Rattus norvegicus [6]) | Activity (Rattus norvegicus [7]) | Time (Rattus norvegicus [8]) [h] | Activity (Rattus norvegicus [9]) | Activity (Rattus norvegicus [10]) | further results |
| --- | --- | --- | --- | --- | --- | --- | --- | --- | --- | --- | --- | --- |
| CCC(=O)N(Cc1ccc(-c2ccccc2-c2nc(=O)o[nH]2)cc1)[C@H](C(=O)O)C(C)C | 1.6 | 1.03 | Dose-dependent effect | Active | Active | 3 | Active | Active | 3 | Non-toxic | Non-toxic |  |
| CCCCC(=O)N(Cc1ccc(-c2ccccc2-c2nc(=O)o[nH]2)cc1)[C@@H](Cc1ccccc1)C(=O)O | 18 | 12.2 | Dose-dependent effect | inactive | inactive |  | inactive | inactive |  | Non-toxic | Non-toxic |  |
| CCCC(=O)N(Cc1ccc(-c2ccccc2-c2nc(=O)o[nH]2)cc1)[C@@H](CC(C)C)C(=O)O | 36 | 24.3 | Dose-dependent effect | Active | Active | 3 | Active | Active | 3 | Non-toxic | Non-toxic |  |
| CCCC(=O)N(Cc1ccc(-c2ccccc2-c2nc(=O)o[nH]2)cc1)[C@H](C(=O)O)C(C)C | 0.49 | 0.33 | Dose-dependent effect | Active | Active | 3 | Active | Active | 3 | Non-toxic | Non-toxic | Activity (Rattus norvegicus [11]): Toxic; Activity (Rattus norvegicus [12]): Toxic; Activity (Rattus norvegicus [13]): Toxic; Activity (Rattus norvegicus [14]): Toxic; Activity (Rattus norvegicus [15]): Non-toxic; Activity (Rattus norvegicus [16]): Non-toxic; Activity (Rattus norvegicus [17]): Non-toxic; Activity (Rattus norvegicus [18]): Non-toxic; Activity (Rattus norvegicus [19]): Non-toxic; Activity (Rattus norvegicus [20]): Non-toxic; mortality at 336 h [21]: 0%; mortality at 336 h [22]: 30%; mortality at 336 h [23]: 50%; mortality at 336 h [24]: 60%; mortality at 336 h [25]: 80%; mortality at 336 h [26]: 100%; LD50 [27]: 2320 mg/kg; Activity (Rattus norvegicus [28]): Non-toxic; Activity (Rattus norvegicus [29]): Toxic |
| CCCCc1nc(Cl)c(CO)n1Cc1ccc(-c2ccccc2-c2nn[nH]n2)cc1 [LOSARTAN] |  |  |  |  |  |  |  |  |  |  |  | LD50 [27]: 2250 mg/kg |
| CCCCC(=O)N(Cc1ccc(-c2ccccc2-c2nc(=O)o[nH]2)cc1)[C@@H](CC(C)C)C(=O)O | 10.2 | 6.88 | Dose-dependent effect | inactive | inactive |  | inactive | inactive |  | Non-toxic | Non-toxic |  |
| CCCCC1=NC2(CCCC2)C(=O)N1Cc1ccc(-c2ccccc2-c2nnn[nH]2)cc1 [IRBESARTAN] | 0.58 | 0.41 | Dose-dependent effect | Active | Active | 3 | Active | Active | 3 | Non-toxic | Non-toxic |  |
| CCCCC(=O)N(Cc1ccc(-c2ccccc2-c2nc(=O)o[nH]2)cc1)[C@H](C(=O)O)C(C)C | 9.82 | 6.65 | Dose-dependent effect | Active | Active | 3 | Active | Active | 3 | Non-toxic | Non-toxic |  |
| CCCC(=O)N(Cc1ccc(-c2cc(F)ccc2-c2noc(=O)[nH]2)cc1)[C@H](C(=O)O)C(C)C | 20.8 | 14.1 | Dose-dependent effect |  | Active | 3 |  | Active | 3 | Non-toxic | Non-toxic |  |
| CCCC(=O)N(Cc1ccc(-c2ccccc2-c2nc(=O)o[nH]2)cc1)[C@@H](Cc1ccccc1)C(=O)O | 26.5 | 17.9 | Dose-dependent effect | inactive | inactive |  | inactive | inactive |  | Non-toxic | Non-toxic |  |
| CCCCC(=O)N(Cc1ccc(-c2ccccc2-c2nnn[nH]2)cc1)[C@H](C(=O)O)C(C)C [VALSARTAN] | 2.64 | 2.22 | Dose-dependent effect | Active |  |  | Active |  |  | Non-toxic | Non-toxic | LD50 [27]: 308 mg/kg |
